Screening results as filed in PubChem BioAssay.
Shown are actives, neighbours in structure and some others; about 5.8% of the full set was active somewhere.
GASC1 inh = blocks human GASC-1 (KDM4C) demethylase activity; GST-KDM4C 2-372, H3K9me3 peptide, LANCE TR-FRET; 0.15% of 96,000 active; inhibition, % at 12.5 µM; Q9H3R0;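 active = mean replicate inhibition above about 25%, with at least 55% of replicates also reaching it, limit read from the data, passing the limit was not always enough; inconclusive = only one of those two conditions met; inactive = neither condition met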
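Assay system: GST-GASC-1 enzyme fragment 2-372 | Amount: 10 nM enzyme | Medium: HEPES buffer, pH 7.5, plus ascorbate | Reagent: H3K9me3 peptide substrate, Fe(II), 2-oxoglutarate | Doses: Single-point compound screen | Incubation: 30 min demethylation and 1 h detection at room temperature | Measured by: LANCE TR-FRET, excitation 340 nm, emissions 618 and 671 nm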
T cruzi growth-1 = blocks T. cruzi growth in NIH3T3 culture; T. cruzi beta-gal in NIH3T3, GalScreen luminescence, 90 h; inhibition, % at 8.34 µM; 5.9% of 77,000 active;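 active = mean inhibition above about 93%, with at least 55% of replicates each passing it, limit read from the data, passing the limit was not always enough; inconclusive = only one of those two conditions holds; inactive = neither condition holds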
IDH1 R132H inh = blocks human IDH1 R132H reductase activity. O75874. 0.18% of 70,000 active. inhibition, % at 10 µM. diaphorase/resazurin fluorescence, 60 min. AID 624101; in the data active = inhibition above about 34%; inconclusive = no clear call, values can overlap the other calls; inactive = below about 11%;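 also: 0% = DMSO and 100% = no enzyme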
Target sequence (O75874 whole entry R132H): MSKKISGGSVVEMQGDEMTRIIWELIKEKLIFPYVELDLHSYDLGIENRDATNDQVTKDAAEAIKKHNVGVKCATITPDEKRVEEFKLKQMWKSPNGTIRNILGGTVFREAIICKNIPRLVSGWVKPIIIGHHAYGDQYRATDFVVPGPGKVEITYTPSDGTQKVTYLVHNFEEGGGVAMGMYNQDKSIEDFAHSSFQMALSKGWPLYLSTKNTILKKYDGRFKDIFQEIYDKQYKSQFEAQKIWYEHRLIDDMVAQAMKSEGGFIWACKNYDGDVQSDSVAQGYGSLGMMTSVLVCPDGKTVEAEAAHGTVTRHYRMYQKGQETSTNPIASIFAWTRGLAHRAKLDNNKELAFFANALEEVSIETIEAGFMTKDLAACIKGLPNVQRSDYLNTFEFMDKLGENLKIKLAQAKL
Pf Dd2 growth = inhibitors of Plasmodium falciparum Dd2 growth | 2.3% of 94,000 active | P. falciparum Dd2 growth, SYBR Green, 72 h; active compounds read low | activity change, % at 10 µM; in the data active = activity change below about -80%; inconclusive = no clear call, values can overlap the other calls
T cruzi growth-2 = Trypanosoma cruzi proliferation inhibition; shares compounds with T cruzi growth-1; T. cruzi beta-gal in NIH3T3, GalScreen luminescence, 90 h; inhibition, % at 8.35 µM; 72% of 5,600 active;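 active = mean replicate inhibition above about 95% and at least 55% of replicates individually reaching it, limit read from the data; inconclusive = only one of the two criteria is met; inactive = neither criterion is met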
T cruzi growth-3 = Trypanosoma cruzi proliferation inhibition; shares compounds with T cruzi growth-1; T. cruzi beta-gal in NIH3T3, GalScreen luminescence, 90 h; inhibition, % at 2.09 µM; 21% of 5,600 active; AID 651740;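 active = mean inhibition above about 95%, with at least 55% of replicates also reaching it, limit read from the data; inconclusive = meets just one of the two conditions; inactive = meets neither condition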;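 also: plate controls were neutral control median for no effect and positive control median for full effect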
3T3 cytotox = kills mouse NIH/3T3 fibroblasts; 14% of 5,600 active; shares compounds with T cruzi growth-1; NIH/3T3 viability, CellTiter-Glo ATP luminescence, 90 h; cytotoxicity (signal decrease), % at 8.35 µM; AID 651742;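 active = mean signal decrease across replicates above about 35% based on untreated-well scatter, with enough replicates individually passing, limit read from the data; inconclusive = no rule stated though some were filed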;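 also: 0% = median of neutral control wells and 100% = median of positive control wells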
NIH3T3 tox 2 = kills mouse NIH/3T3 fibroblasts; shares compounds with T cruzi growth-1; NIH/3T3 viability, CellTiter-Glo ATP luminescence, 90 h; inhibition, % at 24.9 µM; 56% of 5,600 active; AID 651744;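 active = mean loss of cell viability signal at or above a set limit, and enough replicates individually reaching it; inconclusive = meets only the mean limit or only the replicate share; inactive = meets neither condition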;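 also: 0% = median of neutral control wells and 100% = median of positive control wells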
* hit, by the source's call; ? = inconclusive; . = not tested or not shown.

SMILES	GASC1 inh	T cruzi growth-1	IDH1 R132H inh	Pf Dd2 growth	T cruzi growth-2	T cruzi growth-3	3T3 cytotox	NIH3T3 tox 2
Cc1noc(C)c1NC(=O)N(C)C[C@H]1Oc2ccc(NC(=O)CCCN(C)C)cc2C(=O)N([C@@H](C)CO)C[C@H]1C	4	.	2	45	.	.	.	.
Cc1ccc(S(=O)(=O)N(C)C[C@@H]2OCCCC[C@H](C)Oc3ccc(NS(=O)(=O)c4cccs4)cc3C(=O)N([C@H](C)CO)C[C@@H]2C)cc1	1	119*	-1	-68	96*	42	-25	-7
Cc1ccc(S(=O)(=O)Nc2ccc3c(c2)C(=O)N([C@H](C)CO)C[C@H](C)[C@H](CN(C)Cc2ccc(C(F)(F)F)cc2)O3)cc1	2	97*	-2	-10	98*	61	12	103*
COc1ccc2c3c(n(C)c2c1)[C@H](CO)N(CC1CC1)CC31CN(C(=O)NC2CCCC2)C1	1	.	.	-3	.	.	.	.
COc1ccccc1S(=O)(=O)N(C)C[C@@H]1Oc2cc(/C=C/c3ccccc3)ccc2S(=O)(=O)N([C@H](C)CO)C[C@H]1C	2	124*	0	?	105*	103*	63*	71*
CCCNC(=O)C[C@@H]1CC[C@@H]2[C@H](COc3ccc(NC(=O)Nc4ccccc4)cc3C(=O)N2C)O1	-1	52	.	-41	.	.	.	.
CCNC(=O)[C@@H]1[C@@H](CO)[C@@H]2Cn3c(ccc(C4=CCCC4)c3=O)[C@@H]2N1C(=O)CC1CC1	1	?	.	8	55	18	0	-11
CCC(=O)Nc1ccc2c(c1)C(=O)N(C)[C@@H]1CC[C@H](CC(=O)N[C@H](C)c3ccccc3)O[C@H]1CO2	-1	12	.	1	.	.	.	.
C[C@H](CO)N1C[C@H](C)[C@@H](CN(C)C(=O)CN(C)C)Oc2cc(C#Cc3ccccc3)ccc2S1(=O)=O	0	?	0	-83*	105*	62	2	104*
COCC(=O)N1CC2(C1)[C@@H](c1ccc(-c3ccccc3)cc1)[C@@H](CO)N2C(C)=O	-2	.	.	17	.	.	.	.
CO[C@H](CN(C)C(=O)Nc1ccc(Cl)cc1)[C@H](C)CN(Cc1ccccc1Cl)[C@H](C)CO	3	109*	0	-51	109*	63	?	60*
COCC(=O)N1CCCCN2[C@H](CO)[C@H](c3ccc(-c4ccc(OC)cc4)cc3)[C@@H]2C1	1	103*	.	13	76	11	22	32*
COCCNC(=O)[C@@H]1[C@@H](CO)[C@@H]2Cn3c(ccc(C4=CCCCC4)c3=O)[C@H]1N2Cc1cocn1	3	-2	.	-4	.	.	.	.
C[C@H]1CCCCO[C@H](CN(C)Cc2ccc3c(c2)OCO3)[C@@H](C)CN([C@@H](C)CO)C(=O)c2cc(NC(=O)Nc3ccc4c(c3)OCO4)ccc2O1	0	100*	-2	-65	99*	110*	32	106*
C[C@H]1CCCCO[C@H](CN(C)S(=O)(=O)c2ccc(Cl)cc2)[C@@H](C)CN([C@@H](C)CO)C(=O)c2cc(NC(=O)c3ccncc3)ccc2O1	0	98	3	-76	.	.	.	.
C[C@@H]1CN([C@H](C)CO)C(=O)c2cccc(NC(=O)c3nc4ccccc4s3)c2O[C@H]1CN(C)Cc1ccc(-c2ccccc2)cc1	-2	16	-1	-40	.	.	.	.
C[C@@H]1CN([C@@H](C)CO)C(=O)c2cc(NC(=O)Cc3cn(C)c4ccccc34)ccc2O[C@H]1CN(C)S(=O)(=O)c1cccs1	8	54	.	-32	.	.	.	.
Cc1ccccc1S(=O)(=O)N1[C@@H](C#N)[C@H](c2ccc(C#CC3CCCC3)cc2)[C@@H]1CO	-3	.	.	-55	.	.	.	.
